Data: ChEMBL document CHEMBL1153610, “Synthesis and antiprotozoal activities of dicationic bis(phenoxymethyl)benzenes, bis(phenoxymethyl)naphthalenes, and bis(benzyloxy)naphthalenes” (Eur J Med Chem, 2009)
Activity calls are given as the source filed them. The calls are words filed in the database; no cut-off is given here.

System: Trypanosoma brucei rhodesiense
Assay: Antitrypanosomal activity against Trypanosoma brucei rhodesiense STIB900
Format: functional, organism-based
Details: not given

Compound	IC50 [µM]
N=C(N)c1ccc(-c2ccc(-c3ccc(C(=N)N)cc3)o2)cc1 [FURAMIDINE]	0.0032
N=C(N)c1ccc(OCc2ccccc2COc2ccc(C(=N)N)cc2)cc1	0.144
N=C(N)c1cccc(OCc2cccc(COc3cccc(C(=N)N)c3)c2)c1	0.0473
N=C(NO)c1cccc(OCc2cccc(COc3cccc(C(=N)NO)c3)c2)c1	7.71
c1ccc(COc2ccc(C3=NCCN3)cc2)c(COc2ccc(C3=NCCN3)cc2)c1	0.647
CC(C)NC(=N)c1cccc(OCc2ccccc2COc2cccc(C(=N)NC(C)C)c2)c1	1.28
c1cc(COc2ccc(C3=NCCN3)cc2)cc(COc2ccc(C3=NCCN3)cc2)c1	0.0462

System: not listed separately
Assay: Selectivity index, ratio of IC50 for rat L6 cells to IC50 for Trypanosoma brucei rhodesiense STIB900
Format: toxicity, cell-based
Details: read-out: Ratio IC50

Compound	selectivity ratio
N=C(N)c1ccc(OCc2ccccc2COc2ccc(C(=N)N)cc2)cc1	209
N=C(N)c1cccc(OCc2cccc(COc3cccc(C(=N)N)c3)c2)c1	1360
N=C(NO)c1cccc(OCc2cccc(COc3cccc(C(=N)NO)c3)c2)c1	1.12
c1ccc(COc2ccc(C3=NCCN3)cc2)c(COc2ccc(C3=NCCN3)cc2)c1	168
CC(C)NC(=N)c1cccc(OCc2ccccc2COc2cccc(C(=N)NC(C)C)c2)c1	> 126
c1cc(COc2ccc(C3=NCCN3)cc2)cc(COc2ccc(C3=NCCN3)cc2)c1	2670

System: Plasmodium falciparum
Assay: Antimalarial activity against chloroquine-resistant Plasmodium falciparum K1
Format: functional, organism-based
Details: not given

Compound	IC50 [µM]
N=C(N)c1ccc(OCc2ccccc2COc2ccc(C(=N)N)cc2)cc1	0.153
N=C(N)c1cccc(OCc2cccc(COc3cccc(C(=N)N)c3)c2)c1	0.0191
N=C(NO)c1cccc(OCc2cccc(COc3cccc(C(=N)NO)c3)c2)c1	2.09
c1ccc(COc2ccc(C3=NCCN3)cc2)c(COc2ccc(C3=NCCN3)cc2)c1	0.0104
CC(C)NC(=N)c1cccc(OCc2ccccc2COc2cccc(C(=N)NC(C)C)c2)c1	0.111
c1cc(COc2ccc(C3=NCCN3)cc2)cc(COc2ccc(C3=NCCN3)cc2)c1	0.018

System: not listed separately
Assay: Selectivity index, ratio of IC50 for rat L6 cells to IC50 for chloroquine-resistant Plasmodium falciparum K1
Format: toxicity, cell-based
Details: read-out: Ratio IC50

Compound	selectivity ratio
N=C(N)c1ccc(OCc2ccccc2COc2ccc(C(=N)N)cc2)cc1	197
N=C(N)c1cccc(OCc2cccc(COc3cccc(C(=N)N)c3)c2)c1	3360
N=C(NO)c1cccc(OCc2cccc(COc3cccc(C(=N)NO)c3)c2)c1	4.12
c1ccc(COc2ccc(C3=NCCN3)cc2)c(COc2ccc(C3=NCCN3)cc2)c1	10500
CC(C)NC(=N)c1cccc(OCc2ccccc2COc2cccc(C(=N)NC(C)C)c2)c1	> 1470
c1cc(COc2ccc(C3=NCCN3)cc2)cc(COc2ccc(C3=NCCN3)cc2)c1	6860

System: Leishmania donovani
Assay: Antileishmanial activity against Leishmania donovani MHOM/SD/62/1S-CL2D amastigotes
Format: functional, organism-based
Details: not given
In short: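 IC50 taken as the average of duplicate determinations against L. donovani.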

Compound	IC50 [µM]
N=C(N)c1ccc(OCc2ccccc2COc2ccc(C(=N)N)cc2)cc1	3.82
N=C(NO)c1cccc(OCc2cccc(COc3cccc(C(=N)NO)c3)c2)c1	> 50
c1ccc(COc2ccc(C3=NCCN3)cc2)c(COc2ccc(C3=NCCN3)cc2)c1	3.66
CC(C)NC(=N)c1cccc(OCc2ccccc2COc2cccc(C(=N)NC(C)C)c2)c1	> 30
c1cc(COc2ccc(C3=NCCN3)cc2)cc(COc2ccc(C3=NCCN3)cc2)c1	3.99

System: not listed separately
Assay: Selectivity index, ratio of IC50 for rat L6 cells to IC50 for Leishmania donovani MHOM/SD/62/1S-CL2D amastigotes
Format: toxicity, cell-based
Details: read-out: Ratio IC50

Compound	selectivity ratio
N=C(N)c1ccc(OCc2ccccc2COc2ccc(C(=N)N)cc2)cc1	7.87
N=C(NO)c1cccc(OCc2cccc(COc3cccc(C(=N)NO)c3)c2)c1	< 0.172
c1ccc(COc2ccc(C3=NCCN3)cc2)c(COc2ccc(C3=NCCN3)cc2)c1	29.8
CC(C)NC(=N)c1cccc(OCc2ccccc2COc2cccc(C(=N)NC(C)C)c2)c1	< 5.41
c1cc(COc2ccc(C3=NCCN3)cc2)cc(COc2ccc(C3=NCCN3)cc2)c1	30.9

System: L6
Assay: Cytotoxicity against rat L6 cells
Format: cell-based
Details: not given
In short: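 Rat L6 myoblasts served as the cytotoxicity measure. IC50 is the average of duplicate determinations.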

Compound	IC50 [µM]
N=C(N)c1ccc(OCc2ccccc2COc2ccc(C(=N)N)cc2)cc1	30.1
N=C(N)c1cccc(OCc2cccc(COc3cccc(C(=N)N)c3)c2)c1	64.2
N=C(NO)c1cccc(OCc2cccc(COc3cccc(C(=N)NO)c3)c2)c1	8.6
c1ccc(COc2ccc(C3=NCCN3)cc2)c(COc2ccc(C3=NCCN3)cc2)c1	109
CC(C)NC(=N)c1cccc(OCc2ccccc2COc2cccc(C(=N)NC(C)C)c2)c1	> 162
c1cc(COc2ccc(C3=NCCN3)cc2)cc(COc2ccc(C3=NCCN3)cc2)c1	123

System: Trypanosoma brucei rhodesiense
Assay: Antitrypanosomal activity against Trypanosoma brucei rhodesiense STIB900 infected NMRI mouse assessed as infection cure rate at 5 mg/kg, ip dosed for 4 days
Format: functional, organism-based
Set-up: dose 5 mg/kg
Details: not given
In short: (§1)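 Mice infected with T. b. rhodesiense STIB900 were dosed intraperitoneally once daily for 4 days. Outcome was scored as cured/infected animals out of groups of four, plus mean survival days post infection for mice showing parasitemia relapse.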

Compound	Activity
N=C(N)c1cccc(OCc2cccc(COc3cccc(C(=N)N)c3)c2)c1	inactive

System: Trypanosoma brucei rhodesiense
Assay: Antitrypanosomal activity against Trypanosoma brucei rhodesiense STIB900 infected NMRI mouse assessed as infection cure rate at 20 mg/kg, ip dosed for 4 days
Format: functional, organism-based
Set-up: dose 20 mg/kg
Details: not given
In short: as §1

Compound	Activity
N=C(N)c1ccc(OCc2ccccc2COc2ccc(C(=N)N)cc2)cc1	inactive
c1cc(COc2ccc(C3=NCCN3)cc2)cc(COc2ccc(C3=NCCN3)cc2)c1	inactive

System: Trypanosoma brucei rhodesiense
Assay: Antitrypanosomal activity against Trypanosoma brucei rhodesiense STIB900 infected NMRI mouse assessed as infection cure rate at 100 mg/kg, po dosed for 4 days
Format: functional, organism-based
Set-up: dose 100 mg/kg
Details: not given
In short: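 Mice infected with T. b. rhodesiense STIB900 received oral doses once daily for 4 days. Cure was scored as cured/infected animals, with mean survival days post infection for relapsing mice.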

Compound	Activity
N=C(NO)c1cccc(OCc2cccc(COc3cccc(C(=N)NO)c3)c2)c1	inactive

System: Trypanosoma brucei rhodesiense
Assay: Antitrypanosomal activity against Trypanosoma brucei rhodesiense STIB900 infected NMRI mouse assessed mean survival time at 5 mg/kg, ip dosed for 4 days
Format: functional
Details: route intraperitoneal

Compound	Survival [days]
N=C(N)c1cccc(OCc2cccc(COc3cccc(C(=N)N)c3)c2)c1	17

System: Trypanosoma brucei rhodesiense
Assay: Antitrypanosomal activity against Trypanosoma brucei rhodesiense STIB900 infected NMRI mouse assessed mean survival time at 20 mg/kg, ip dosed for 4 days
Format: functional
Details: route intraperitoneal

Compound	Survival [days]
N=C(N)c1ccc(OCc2ccccc2COc2ccc(C(=N)N)cc2)cc1	13.5
c1cc(COc2ccc(C3=NCCN3)cc2)cc(COc2ccc(C3=NCCN3)cc2)c1	22.8

System: Trypanosoma brucei rhodesiense
Assay: Antitrypanosomal activity against Trypanosoma brucei rhodesiense STIB900 infected NMRI mouse assessed mean survival time at 100 mg/kg, po dosed for 4 days
Format: functional
Details: not given

Compound	Survival [days]
N=C(NO)c1cccc(OCc2cccc(COc3cccc(C(=N)NO)c3)c2)c1	14.5
